Laboratory results published in ChEMBL document CHEMBL4385626, “SAR optimization studies on modified salicylamides as a potential treatment for acute myeloid leukemia through inhibition of the CREB pathway” (Bioorg Med Chem Lett, 2019).
Calls of active or inactive are those of the source. The rule behind the calls is not given here.

Assays:
HL-60 [1] = experiment: Cytotoxicity against human HL60 cells incubated for 3 days by CellTiter-Glo luminescent assay; type: functional, cell-based; conditions: HL-60, 72 h
In short: (§1)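 CellTiter-Glo viability read-out on leukemia cell lines. IC50 reported as the average of triplicates.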

KG-1 = experiment: Cytotoxicity against human KG1 cells incubated for 3 days by CellTiter-Glo luminescent assay; type: functional, cell-based; conditions: KG-1, 72 h; in short: as §1
[2] = Inhibition of KIX-RLucC fused CBP (unknown origin) binding to KID-RLucN fused CREB (unknown origin) transfected in human HEK293 cells preincubated with compound 30 mins before forskolin addition and measured after 90 mins in presence of coelenterazine by split Renilla luciferase complementation assay
Jurkat = experiment: Cytotoxicity against human Jurkat cells incubated for 3 days by CellTiter-Glo luminescent assay; type: functional, cell-based; conditions: 72 h; in short: as §1
NALM-6 = experiment: Cytotoxicity against human NALM6 cells incubated for 3 days by CellTiter-Glo luminescent assay; type: functional, cell-based; conditions: NALM-6, 72 h; in short: as §1
[3] = Metabolic stability in human liver microsomes assessed as half life in presence of NADPH by LC-MS/MS analysis; type: ADME, Microsome
[4] = Metabolic stability in mouse liver microsomes assessed as half life in presence of NADPH by LC-MS/MS analysis; type: ADME, Microsome
Homo sapiens [5] = species: Homo sapiens; experiment: Inhibition of CBP KIX domain (unknown origin) binding to BODIPY-labeled phosphorylated CREB KID domain (unknown origin) interaction pre-incubated for 30 mins by fluorescence polarization assay
In short: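 Fluorescence polarization with BODIPY-labeled phosphorylated CREB KID domain and the CBP KIX domain. Polarization reports the degree of KIX-KID binding.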

Bone marrow cell = experiment: Cytotoxicity against human bone marrow cells incubated for 3 days by CellTiter-Glo luminescent assay; type: cell-based; conditions: 72 h
[6] = Elimination half life in NSG mouse at 2 mg/kg, iv measured after 7 to 150 mins by LC/MS/MS analysis; type: ADME, organism-based; conditions: in vivo, read-out: beta t1/2 (converted)
In short: (§2)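 Single IV dose of 2 mg/kg to NSG mice (NOD.Cg-Prkdc scid Il2rg tm1Wjl/SzJ), vehicle DMSO/Kolliphor EL/water (3/5/82). Compound levels measured in plasma at various times after injection. PK parameters derived from the plasma time-concentration profiles.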

[7] = AUC (0 to t) in NSG mouse at 2 mg/kg, iv measured after 7 to 150 mins by LC/MS/MS analysis; type: ADME, organism-based; conditions: in vivo; in short: as §2
[8] = AUC (0 to infinity) in NSG mouse at 2 mg/kg, iv measured after 7 to 150 mins by LC/MS/MS analysis; type: ADME, organism-based; set-up: dose 2 mg/kg, time infinity, route intravenous; conditions: in vivo; in short: as §2
[9] = MRT (0 to infinity) in NSG mouse at 2 mg/kg, iv measured after 7 to 150 mins by LC/MS/MS analysis; type: ADME, organism-based; conditions: in vivo; in short: as §2
[10] = Apparent volume of distribution in NSG mouse at 2 mg/kg, iv measured after 7 to 150 mins by LC/MS/MS analysis; type: ADME, organism-based; conditions: in vivo; in short: as §2
[11] = Clearance in NSG mouse at 2 mg/kg, iv measured after 7 to 150 mins by LC/MS/MS analysis; type: ADME, organism-based; conditions: in vivo; in short: as §2
[12] = Volume of distribution at steady state in NSG mouse at 2 mg/kg, iv measured after 7 to 150 mins by LC/MS/MS analysis; type: ADME, organism-based; conditions: in vivo; in short: as §2
[13] = Plasma concentration in NSG mouse at 2 mg/kg, iv measured after 7 to 150 mins by LC/MS/MS analysis; type: ADME, organism-based; conditions: in vivo; in short: as §2
HL-60 [14] = experiment: Induction of apoptosis in human HL60 cells assessed as early apoptotic cells at 1 uM incubated for 1 day by AnnexinV/DAPI double staining based flow cytometric analysis (reference value: 3.2 +/- 0.1%); type: functional
HL-60 [15] = experiment: Induction of apoptosis in human HL60 cells assessed as late apoptotic cells at 1 uM incubated for 1 day by AnnexinV/DAPI double staining based flow cytometric analysis (reference value: 1.2 +/- 0.03%); type: functional
HL-60 [16] = experiment: Induction of apoptosis in human HL60 cells assessed as PARP cleavage level at 1 uM incubated for 1 day by DAPI staining based flow cytometric analysis (reference value: 1.2 +/- 0.1%); type: functional
HL-60 [17] = experiment: Induction of cell cycle arrest in human HL60 cells assessed as accumulation at G1 phase at 1 uM incubated for 1 day by DAPI staining based flow cytometric analysis (reference value: 48.37 +/- 0.15%); type: functional
HL-60 [18] = experiment: Induction of cell cycle arrest in human HL60 cells assessed as S phase at 1 uM incubated for 1 day by DAPI staining based flow cytometric analysis (reference value: 27.5 +/- 0.57%); type: functional
HL-60 [19] = experiment: Induction of cell cycle arrest in human HL60 cells assessed as G2 phase at 1 uM incubated for 1 day by DAPI staining based flow cytometric analysis (reference value: 21.4 +/- 0.42%); type: functional
HL-60 [20] = experiment: Induction of cell cycle arrest in human HL60 cells assessed as M phase at 1 uM incubated for 1 day by DAPI staining based flow cytometric analysis (reference value: 2.64 +/- 0.06%); type: functional
Homo sapiens [21] = species: Homo sapiens; experiment: Inhibition of CREB in human HL60 cells assessed as downregulation of RFC3 gene expression at 1 uM incubated for 1 day by RT-qPCR analysis; type: cell-based
In short: (§3)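 HL60 cells given 1 μM compound for 1 d. RFC3 and POLD2 mRNA measured by RT-qPCR and normalized to 7SL lncRNA. Results given as mean of three independent experiments ± SEM.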

Homo sapiens [22] = species: Homo sapiens; experiment: Inhibition of CREB in human HL60 cells assessed as downregulation of POLD2 gene expression at 1 uM incubated for 1 day by RT-qPCR analysis; type: cell-based; in short: as §3

N#Cc1ccc(NC(=O)c2ccc3ccccc3c2)cc1
IC50 (HL-60 [1]): > 10000 nM | IC50 (KG-1): > 10000 nM | IC50 [2]: > 7000 nM

O=C(Nc1ccc(C(F)(F)F)cc1)c1cc(Br)ccc1O
IC50 (HL-60 [1]): 580 nM | IC50 (KG-1): 610 nM | IC50 (Jurkat): 620 nM | IC50 (NALM-6): 1090 nM

O=C(Nc1cc(F)cc(F)c1)c1ccc2cccnc2c1O
IC50 (HL-60 [1]): 510 nM | IC50 (KG-1): 3340 nM | IC50 (Jurkat): 430 nM | IC50 (NALM-6): 310 nM

COc1ccc(O)c(C(=O)Nc2ccc(C#N)cc2)c1
IC50 (HL-60 [1]): > 10000 nM | IC50 (KG-1): > 10000 nM | IC50 [2]: > 7000 nM

O=C(Nc1ccc(C(F)(F)F)cc1)c1ccc(Cl)cc1O
IC50 (HL-60 [1]): 630 nM | IC50 (KG-1): 580 nM | IC50 (Jurkat): 670 nM | IC50 (NALM-6): 1180 nM

N#Cc1ccc(C(=O)Nc2cc3ccccc3cc2O)cc1
IC50 (HL-60 [1]): > 10000 nM | IC50 (KG-1): > 10000 nM | IC50 [2]: > 7000 nM

O=C(Nc1ccc(C(F)(F)F)cc1)c1cc(Br)c(F)cc1O
IC50 (HL-60 [1]): 450 nM | IC50 (KG-1): 820 nM | IC50 (Jurkat): 880 nM | IC50 (NALM-6): 1300 nM

O=C(Nc1ccc(OC(F)(F)F)c(Cl)c1)c1ccc(C(F)(F)F)cc1O
IC50 (HL-60 [1]): 380 nM | IC50 (KG-1): 640 nM | IC50 (Jurkat): 790 nM | IC50 (NALM-6): 950 nM

N#Cc1ccc(NC(=O)c2cc(Cl)ccc2O)cc1
IC50 (HL-60 [1]): 700 nM | IC50 (KG-1): 1860 nM | IC50 [2]: 3990 nM

N#Cc1ccc(NC(=O)c2ccc3cccnc3c2O)c(F)c1
IC50 (HL-60 [1]): 730 nM | IC50 (KG-1): 3260 nM | IC50 (Jurkat): 420 nM | IC50 (NALM-6): 370 nM

O=C(Nc1ccc(C(F)(F)F)cc1)c1cc(Br)c(-c2ccccc2)cc1O
IC50 (HL-60 [1]): 540 nM | IC50 (KG-1): 400 nM | IC50 (Jurkat): 740 nM | IC50 (NALM-6): 1000 nM

O=C(Nc1cc(C(F)(F)F)cc(C(F)(F)F)c1)c1ccc(Cl)cc1O
IC50 (HL-60 [1]): 200 nM | IC50 (KG-1): 620 nM | IC50 (Jurkat): 570 nM | IC50 (NALM-6): 850 nM | half-life [3]: 159 min | half-life [4]: 31.8 min | inhibition (Homo sapiens [5]): Active | IC50 [2]: 2530 nM

O=C(Nc1cc(C(F)(F)F)cc(C(F)(F)F)c1)c1cc(Br)c(-c2ccccc2)cc1O
IC50 (HL-60 [1]): 430 nM | IC50 (KG-1): 300 nM | IC50 (Jurkat): 680 nM | IC50 (NALM-6): 840 nM | IC50 (Bone marrow cell): > 10000 nM | half-life [3]: 159 min | half-life [4]: 159 min | half-life [6]: 123 min | AUC(0-t) [7]: 2250 ng·h/mL | AUC(0-inf) [8]: 2330 ng·h/mL | MRT inf [9]: 61 min | Vz [10]: 0.003 mg/ng/mL | CL [11]: 0.00086 mg/ng/mL/h | Vdss [12]: 0.00087 mg/ng/mL | Cp [13]: 19 ng/mL | Activity (HL-60 [14]): 8.8% | Activity (HL-60 [15]): 30.9% | Activity (HL-60 [16]): 58.1% | Activity (HL-60 [17]): 69.77% | Activity (HL-60 [18]): 14.27% | Activity (HL-60 [19]): 14.37% | Activity (HL-60 [20]): 1.23% | inhibition (Homo sapiens [21]): Active | inhibition (Homo sapiens [22]): Active | inhibition (Homo sapiens [5]): Active | IC50 [2]: 1550 nM

O=C(Nc1cc(C(F)(F)F)cc(C(F)(F)F)c1)c1ccc(Br)cc1O
IC50 (HL-60 [1]): 270 nM | IC50 (KG-1): 830 nM | IC50 (Jurkat): 930 nM | IC50 (NALM-6): 1200 nM

O=C(Nc1ccc(Cl)c(Cl)c1)c1cc(F)ccc1O
IC50 (HL-60 [1]): 660 nM | IC50 (KG-1): 760 nM | IC50 (Jurkat): 670 nM | IC50 (NALM-6): 1370 nM

N#Cc1ccc(NC(=O)c2ccc3cccnc3c2O)c(C#N)c1
IC50 (HL-60 [1]): 890 nM | IC50 (KG-1): 3770 nM | IC50 (Jurkat): 270 nM | IC50 (NALM-6): 350 nM

O=C(Nc1ccc(C(F)(F)F)cc1)c1cc(Cl)c(-c2ccccc2)cc1O
IC50 (HL-60 [1]): 490 nM | IC50 (KG-1): 770 nM | IC50 (Jurkat): 1160 nM | IC50 (NALM-6): 800 nM

O=C(Nc1ccc([N+](=O)[O-])cc1Cl)c1cc(Cl)ccc1O [NICLOSAMIDE]
IC50 (HL-60 [1]): 300 nM | IC50 (KG-1): 360 nM | IC50 (Jurkat): 400 nM | IC50 (NALM-6): 620 nM | IC50 (Bone marrow cell): > 10000 nM | half-life [3]: 21 min | half-life [4]: 6.6 min | half-life [6]: 33.6 min | AUC(0-t) [7]: 536 ng·h/mL | AUC(0-inf) [8]: 536 ng·h/mL | MRT inf [9]: 24.2 min | Vz [10]: 0.0025 mg/ng/mL | Vdss [12]: 0.0015 mg/ng/mL | Cp [13]: 0.12 ng/mL | IC50 [2]: 1530 nM
